# Experimental data from different studies.
# Lines come from different studies, so protocols differ.
# Target: Tyrosine-protein kinase SYK (SYK, Homo sapiens, UniProt P43405)
SMILES,assay,conditions,endpoint,result
CC(C)S(=O)(=O)c1ccc2nccc(Nc3ccc4sc(C5CCCC5)nc4c3)c2c1,"enzyme activity, inhibitor",1 µM,activity vs control,104%
CCCCC(=O)Nc1ccc(-c2ccc3ncn(CCC)c(=O)c3c2)cn1,"binding, competition with immobilised ligand",0.5 µM,remaining binding,90%
C[C@H]1CC[C@H](n2c3cnccc3c3cnc(Nc4ccc5c(n4)CCN(C(=O)CO)C5)nc32)CC1,"cell-free assay, competition with immobilised ligand",1 µM,remaining binding,100%
CC#CC(=O)N1CCC[C@H]1c1nc(-c2ccc(C(=O)Nc3ccccn3)cc2)c2c(N)nccn12,"enzyme activity, inhibitor",1 µM,inhibition,0%
C1=C/COCc2cc(ccc2OCCN2CCCC2)Nc2nccc(n2)-c2cccc(c2)COC/1,cell-free assay,0.1 µM,remaining signal,87%
Cc1ccc(NC(=O)c2ccnc(C(F)(F)F)c2)cc1-c1cc(OCCO)nc(N2CCOCC2)c1,"binding, competition with immobilised ligand",1 µM,remaining binding,100%
COc1ccc2oc(-c3ccc4nc(N)oc4c3)c/c(=N\c3ccccc3NC(=O)CCN)c2c1,binding,1 µM,remaining binding,96%
CO[C@@H]1[C@H](N(C)C(=O)c2ccccc2)C[C@H]2O[C@]1(C)n1c3ccccc3c3c4c(c5c6ccccc6n2c5c31)C(=O)NC4,"enzyme activity, inhibitor",1 µM,inhibition,96%
